Data: ChEMBL document CHEMBL4364248, “Discovery of 1,2,4-oxadiazole-Containing hydroxamic acid derivatives as histone deacetylase inhibitors potential application in cancer therapy” (Eur J Med Chem, 2019)
Activity calls are given as the source filed them. No cut-off for these calls is given here.

Legend:
Daudi [1] = assay: Antitumour activity against human Daudi cells xenografted in NOD/SCID mouse assessed as DNA damage at 20 mg/kg, po treated on day 1,3 and 5 per week; assay type: functional, organism-based
Method in brief: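 Daudi s.c. xenografts in female NOD/SCID mice (5–6 weeks) were randomized six per group at 100–200 mm3. Dosing was 10 mg/kg i.v. or 20 mg/kg p.o. in 8% HP-β-CD on days 1, 3 and 5 weekly. Tumors were collected at study end for immunohistochemistry, with comparison to the control group.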

RPMI-8226 = assay: Antiproliferative activity against human RPMI8226 cells after 72 hrs by MTT assay; assay type: functional, cell-based; details: RPMI-8226, 72 h
[2] = Toxicity in NOD/SCID mouse xenografted with human Daudi cells assessed as abnormal behavior at 20 mg/kg, po treated on day 1,3 and 5 per week and measured for every 2 days; assay type: organism-based; details: in vivo, 48 h
Method in brief: (§1)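 Female NOD/SCID mice (5–6 weeks) bearing s.c. Daudi xenografts, six per group. Dosing was 10 mg/kg i.v. or 20 mg/kg p.o. in 8% HP-β-CD on days 1, 3 and 5 weekly. Behaviour was observed, and organ tissues were collected at sacrifice for H&E staining.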

[3] = Toxicity in NOD/SCID mouse xenografted with human Daudi cells at 10 mg/kg, iv treated on day 1,3 and 5 per week and measured for every 2 days; assay type: organism-based; details: in vivo, 48 h; method in brief: as §1
Daudi [4] = assay: Antitumour activity against human Daudi cells xenografted in NOD/SCID mouse assessed as reduction in tumour growth at 10 mg/kg, iv treated on day 1,3 and 5 per week and measured for every 2 days; assay type: functional; details: read-out: TGI
Method in brief: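 Daudi cells (107 in 100 µL serum-free RPMI 1640) were injected s.c. into the right flank of 5–6 week female NOD/SCID mice. At 100–200 mm3, mice were randomized six per group. Dosing was 10 mg/kg i.v. or 20 mg/kg p.o. in 8% HP-β-CD on days 1, 3 and 5 each week. Tumors were measured by caliper every 2 days, with TV = length × width² × 0.5.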

JeKo-1 [5] = assay: Antiproliferative activity against human JeKo1 cells after 72 hrs by MTT assay; assay type: functional, cell-based; details: JeKo-1, 72 h
[6] = Toxicity in NOD/SCID mouse xenografted with human Daudi cells assessed as organ damage at 10 mg/kg, iv treated on day 1,3 and 5 per week and measured for every 2 days by H and E staining based assay; assay type: organism-based; details: in vivo, 48 h; method in brief: as §1
[7] = Half life in Sprague-Dawley rat plasma at 5 mg/kg, po measured upto 24 hrs by LC-MS/MS analysis; assay type: ADME, organism-based
Method in brief: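 SD rats (200-250 g), six per time point, given 5 mg/kg as a tail-vein bolus or orally. Blood was taken by cardiac puncture before dosing and at 5, 15, 30, 45 min and 1, 2, 4, 6, 8, 10, 12 and 24 h. Plasma was spun at 4000 g for 15 min at 4 °C and stored at -80 °C. Analysis was LC-MS/MS with multiple-reaction monitoring, followed by noncompartmental analysis.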

JeKo-1 [8] = assay: Induction of apoptosis in human JeKo1 cells assessed as viable cells at 1000 nM after 48 hrs by annexin V-FITC/propidium iodide staining-based flow cytometric method (reference value: 91.6 %); assay type: functional; details: JeKo-1, 48 h, read-out: Activity
Method in brief: (§2)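 Jeko-1 cells were grown in RPMI-1640 with 10% FBS at 37 °C under 5% CO2. They were exposed to 0, 10, 100 or 1000 nM for 48 h, then apoptosis induction was analysed.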

JeKo-1 [9] = assay: Induction of apoptosis in human JeKo1 cells assessed as early apoptotic cells at 10 nM after 48 hrs by annexin V-FITC/propidium iodide staining-based flow cytometric method (reference value: 3.34 %); assay type: functional; method in brief: as §2
JeKo-1 [10] = assay: Induction of apoptosis in human JeKo1 cells assessed as necrotic cells at 10 nM after 48 hrs by annexin V-FITC/propidium iodide staining-based flow cytometric method (reference value: 2.03 %); assay type: functional; method in brief: as §2
JeKo-1 [11] = assay: Cell cycle arrest in human JeKo1 cells assessed as accumulation at G1 phase at 10 nM after 24 hrs by propidium iodide staining based flow cytometric analysis (reference value: 63.16 %); assay type: functional
Histone deacetylase 9 = Histone deacetylase 9 (Homo sapiens, UniProt Q9UKV0); assay: Inhibition of recombinant C-terminal His-tagged human HDAC9 (604 to 1066 residues) expressed in baculovirus infected Sf9 cells using Ac-peptide-AMC as substrate after 1 hr by fluorescence assay
JeKo-1 [12] = assay: Induction of cell cycle arrest in human JeKo1 cells assessed as accumulation at G1 phase after 24 hrs by propidium iodide staining-based flow cytometric method; assay type: functional

Sequence of Histone deacetylase 9 (Q9UKV0 whole entry, the tested form may be a part): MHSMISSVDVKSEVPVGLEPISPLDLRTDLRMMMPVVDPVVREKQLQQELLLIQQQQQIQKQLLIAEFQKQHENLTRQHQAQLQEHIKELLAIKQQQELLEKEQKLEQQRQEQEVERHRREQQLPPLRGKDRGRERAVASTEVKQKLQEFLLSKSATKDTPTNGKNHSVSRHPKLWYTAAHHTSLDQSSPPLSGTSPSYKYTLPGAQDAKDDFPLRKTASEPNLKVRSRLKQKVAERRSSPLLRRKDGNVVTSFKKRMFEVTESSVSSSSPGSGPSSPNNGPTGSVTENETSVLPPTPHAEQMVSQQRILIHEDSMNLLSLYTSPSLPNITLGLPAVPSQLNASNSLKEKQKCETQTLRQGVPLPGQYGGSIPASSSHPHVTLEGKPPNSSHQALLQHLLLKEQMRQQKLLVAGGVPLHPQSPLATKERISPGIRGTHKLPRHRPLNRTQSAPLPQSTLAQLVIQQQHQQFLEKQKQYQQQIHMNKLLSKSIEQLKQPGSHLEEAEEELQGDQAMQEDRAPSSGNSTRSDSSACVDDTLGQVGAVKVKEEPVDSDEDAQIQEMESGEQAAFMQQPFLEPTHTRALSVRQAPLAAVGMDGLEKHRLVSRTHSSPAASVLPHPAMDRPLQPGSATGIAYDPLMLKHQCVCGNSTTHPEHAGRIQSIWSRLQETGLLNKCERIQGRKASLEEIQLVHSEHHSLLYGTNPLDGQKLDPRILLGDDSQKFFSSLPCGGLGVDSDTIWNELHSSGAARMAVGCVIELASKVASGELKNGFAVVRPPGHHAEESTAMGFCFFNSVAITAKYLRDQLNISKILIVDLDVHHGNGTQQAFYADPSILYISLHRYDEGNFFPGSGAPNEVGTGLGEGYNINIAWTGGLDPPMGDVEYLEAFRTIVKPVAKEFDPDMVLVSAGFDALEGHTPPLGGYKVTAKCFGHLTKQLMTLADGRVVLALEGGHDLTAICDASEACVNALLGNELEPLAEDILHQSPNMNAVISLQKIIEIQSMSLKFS

Cc1ccc(CN2CCC(c3noc(CN(C)c4ncc(C(=O)NO)cn4)n3)CC2)cc1
Activity (Daudi [1]): Active
IC50 (RPMI-8226): 15.6 nM
Activity [2]: Non-Toxic
Activity [3]: Non-Toxic
inhibition in vivo at 10 mg/kg (Daudi [4]): 46.1%
IC50 (JeKo-1 [5]): 7.2 nM
Activity [6]: Non-Toxic
half-life [7]: 1.01 h
viability at 1 µM (JeKo-1 [8]): 26.9%
Activity (JeKo-1 [9]): 5.57%
Activity (JeKo-1 [10]): 0.39%
Activity (JeKo-1 [11]): 66.88%
IC50 (Histone deacetylase 9): 441 nM
Activity (JeKo-1 [12]): Dose-dependent effect
